The results in this text go back to ChEMBL document CHEMBL1828506, “New fluorine-containing hydrazones active against MDR-tuberculosis” (Eur J Med Chem, 2011).

For orientation: MIC means the lowest concentration that inhibits growth of the organism. A low value points to greater potency.

Values after ≈ are worked out from the molar mass of the structure shown.

For experiment [1], the system named is Mycobacterium tuberculosis. Put plainly: Antimycobacterial activity against multidrug-resistant Mycobacterium tuberculosis A8 241 after 28 days by colony forming unit determination. The format is functional. As to conditions: A8 241, 672 h. The method in brief: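 Compounds added to Sula liquid medium as DMSO solutions (DMSO at most 2%), incubated at 37 °C for 28 days. MIC is the lowest concentration giving visible growth inhibition. Activity was confirmed by CFU counts after subculture onto drug-free Löwenstein-Jensen solid medium.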

Experiment [2] can be described thus: Selectivity index, ratio of IC50 for human HepG2 cells to MIC for multidrug-resistant Mycobacterium tuberculosis A8 241. The format is functional.

For the molecule `O=C(N/N=C/Nc1ccc(C(=O)O)c(O)c1)c1ccc(C(F)(F)F)cc1`, the MIC in experiment [1] came to 0.5 µg/mL (≈ 1.36 µM).
On to `O=C(N/N=C/Nc1ccc(C(=O)O)c(O)c1)c1cccc(C(F)(F)F)c1`, for which the MIC in experiment [1] is 0.5 µg/mL (≈ 1.36 µM).
Consider `O=C(N/N=C/Nc1ccc(C(=O)O)c(O)c1)c1ccc(F)cc1`, for which, in experiment [1], the MIC turned out to be 0.5 µg/mL (≈ 1.58 µM).
As for `O=C(N/N=C/Nc1ccc(C(=O)O)c(O)c1)c1cccc(F)c1`, the “Selectivity Index” value in experiment [2] is recorded as 592.64. In experiment [1], this molecule returned an MIC of 0.5 µg/mL (≈ 1.58 µM).
Taken in the same sequence, the figures for `O=C(O)c1ccc(N/C=N/NC(=O)c2ccccc2F)cc1O` were 767.77 and 0.5 µg/mL (≈ 1.58 µM).
In the case of `O=C(N/N=C/N1CCN(c2cc3c(cc2F)c(=O)c(C(=O)O)cn3C2CC2)CC1)c1ccc(C(F)(F)F)cc1`, the “Selectivity Index” value in experiment [2] worked out at 378.41. The MIC in experiment [1] is 0.5 µg/mL (≈ 0.917 µM).
As to `O=C(N/N=C/N1CCN(c2cc3c(cc2F)c(=O)c(C(=O)O)cn3C2CC2)CC1)c1cccc(C(F)(F)F)c1`, in experiment [2], the “Selectivity Index” value came out at 351.15. In addition, the MIC in experiment [1] was 0.5 µg/mL (≈ 0.917 µM).
As for `O=C(N/N=C/N1CCN(c2cc3c(cc2F)c(=O)c(C(=O)O)cn3C2CC2)CC1)c1ccc(F)cc1`, in experiment [2], the “Selectivity Index” value stood at 1268.58. This molecule yielded an MIC in experiment [1] of 0.5 µg/mL (≈ 1.01 µM).
`O=C(N/N=C/N1CCN(c2cc3c(cc2F)c(=O)c(C(=O)O)cn3C2CC2)CC1)c1cccc(F)c1`: the “Selectivity Index” value in experiment [2] was 804.76. In experiment [1], this molecule had an MIC of 0.5 µg/mL (≈ 1.01 µM).
Taken in the same sequence, the figures for `CCn1cc(C(=O)O)c(=O)c2cc(F)c(N3CCN(/C=N/NC(=O)c4ccc(C(F)(F)F)cc4)CC3)cc21` were 3.98 and 5 µg/mL (≈ 9.37 µM).
For `CCn1cc(C(=O)O)c(=O)c2cc(F)c(N3CCN(/C=N/NC(=O)c4cccc(F)c4)CC3)cc21`, in experiment [2], the “Selectivity Index” value is reported as 38. For the same molecule, in experiment [1], the MIC stood at 5 µg/mL (≈ 10.3 µM).
`Nc1ccc(C(=O)O)c(O)c1` [AMINOSALICYLIC ACID] displayed an MIC in experiment [1] of 0.25 µg/mL (≈ 1.63 µM).
On to `O=C(O)c1cn(C2CC2)c2cc(N3CCNCC3)c(F)cc2c1=O` [CIPROFLOXACIN], for which the “Selectivity Index” value in experiment [2] is 110.37. In experiment [1], this molecule gave an MIC of 1.5 µg/mL (≈ 4.53 µM).
For `NNC(=O)c1ccncc1` [ISONIAZID], it took 1 µg/mL (≈ 7.29 µM) to inhibit growth in experiment [1] (MIC).
With `CCn1cc(C(=O)O)c(=O)c2cc(F)c(N3CCNCC3)cc21` [NORFLOXACIN], in experiment [2], the “Selectivity Index” value was 15.87. The lowest concentration to inhibit growth in experiment [1] (MIC) was 10 µg/mL (≈ 31.3 µM).
